# Columns and labels:
# [1] = Antimetastatic activity against Brown Norwegian rat bearing BN472 tumor assessed as reduction of interpectoral lymph node weight at 1 mg/kg, ip administered once daily after 4 days of tumor transplantation for 17 to 18 days relative to control; assay type: functional; set-up: scale not given: the % may be the effect or the level left; details: route intraperitoneal
# [2] = target: Urokinase-type plasminogen activator (Mus musculus, UniProt P06869); assay: Inhibition of mouse uPA
# [3] = tested on: Rattus norvegicus; assay: Toxicity in Brown Norwegian rat bearing BN472 tumor assessed as decrease in liver weight at 1 mg/kg, ip administered once daily after 4 days of tumor transplantation for 17 to 18 days relative to control; assay type: organism-based; set-up: dose 1 mg/kg, route intraperitoneal; scale not given: the % may be the effect or the level left; details: in vivo
# In short: (§1)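 Orthotopic BN472 breast tumour model in rats. Daily i.p. dosing at 0.1 or 1 mg/kg started on day 4 and ran 17–18 days, with vehicle-only i.p. controls. Side effects were assessed from body weight and the weights of several organs, compared with controls.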
# [4] = Chemical stability assessed as half life of hydrolysis at pH 1; assay type: physicochemical; details: buffer
# [5] = Antitumor activity against Brown Norwegian rat bearing BN472 tumor assessed as reduction of tumor size at 1 mg/kg, ip administered once daily after 4 days of tumor transplantation for 17 to 18 days relative to control; assay type: functional; set-up: scale not given: the % may be the effect or the level left; details: route intraperitoneal
# In short: (§2)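 Rats bearing orthotopic BN472 breast tumours (grown three days) were dosed i.p. daily from day 4 for 17–18 days at 0.1 or 1 mg/kg. Vehicle-only i.p. controls were included. Tumour size and tumour weight were measured at the end of the treatment period and compared with controls.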
# [6] = target: Prothrombin (Homo sapiens, UniProt P00734); assay: Inhibition of human thrombin
# In short: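 Human plasma thrombin was assayed at 37 °C in Tris pH 8.3. […] Initial rate was read at 405 nm, in duplicate. IC50 was obtained from a four-parameter logistic fit.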
# [7] = Antitumor activity aganist Brown Norwegian rat bearing BN472 tumor assessed as reduction of tumor weight at 0.1 mg/kg, ip administered once daily after 4 days of tumor transplantation for 17 to 18 days relative to control; assay type: functional; set-up: scale not given: the % may be the effect or the level left; details: route intraperitoneal; in short: as §2
# [8] = Antitumor activity against Brown Norwegian rat bearing BN472 tumor assessed as reduction of tumor weight at 1 mg/kg, ip administered once daily after 4 days of tumor transplantation for 17 to 18 days relative to control; assay type: functional; set-up: scale not given: the % may be the effect or the level left; details: route intraperitoneal; in short: as §2
# [9] = Apparent solubility in phosphate buffered saline at pH 7.4 after 2 hrs; assay type: ADME
# In short: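 Compounds were serially diluted from 10 mM DMSO stock into PBS pH 7.4 (2% DMSO final), giving 1–200 µM final at eight concentrations, in duplicate. Incubation was 2 h at 37 °C. Solubility was taken as the onset of increased absorbance at 620 nm.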
# [10] = tested on: Rattus norvegicus; assay: Toxicity in Brown Norwegian rat bearing BN472 tumor assessed as effect on body weight at 0.1 mg/kg, ip administered once daily after 4 days of tumor transplantation for 17 to 18 days relative to control; assay type: organism-based; set-up: dose 0.1 mg/kg, route intraperitoneal; details: in vivo; in short: as §1
# [11] = Antimetastatic activity against Brown Norwegian rat bearing BN472 tumor assessed as decrease in number of lung foci at 1 mg/kg, ip administered once daily after 4 days of tumor transplantation for 17 to 18 days relative to control; assay type: functional; set-up: scale not given: the % may be the effect or the level left; details: route intraperitoneal
# In short: (§3)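 BN472 breast tumours implanted orthotopically in rats and left to grow three days. From day 4, compounds were given i.p. daily for 17–18 days at 0.1 or 1 mg/kg. Controls received vehicle i.p. only. Lung foci were counted and axillary lymph nodes weighed at the end of treatment. Groups were compared with control at an unadjusted significance level of P 0.05.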
# [12] = Antimetastatic activity against Brown Norwegian rat bearing BN472 tumor assessed as reduction of axillary lymph node weight at 0.1 mg/kg, ip administered once daily after 4 days of tumor transplantation for 17 to 18 days relative to control; assay type: functional; set-up: scale not given: the % may be the effect or the level left; details: route intraperitoneal; in short: as §3
# [13] = target: Plasminogen (Homo sapiens, UniProt P00747); assay: Inhibition of human plasmin
# In short: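 Plasmin from human plasma at about 5 mU was preincubated with inhibitor (0–250 µM final) for 15 min at 37 °C. Substrate was S-2366 at 580 µM in Tris pH 7.4. Initial rate was read at 405 nm, in duplicate. IC50 came from a four-parameter logistic fit.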
# [14] = target: Prothrombin (Mus musculus, UniProt P19221); assay: Inhibition of mouse thrombin
# [15] = tested on: Rattus norvegicus; assay: Toxicity in Brown Norwegian rat bearing BN472 tumor assessed as effect on body weight at 1 mg/kg, ip administered once daily after 4 days of tumor transplantation for 17 to 18 days relative to control; assay type: organism-based; set-up: dose 1 mg/kg, route intraperitoneal; details: in vivo; in short: as §1
# [16] = target: Prothrombin (Rattus norvegicus, UniProt P18292); assay: Inhibition of rat thrombin
# [17] = Chemical stability assessed as half life of hydrolysis at pH 8.8; assay type: physicochemical; details: buffer
# [18] = tested on: Rattus norvegicus; assay: Toxicity in Brown Norwegian rat bearing BN472 tumor assessed as decrease in spleen weight at 1 mg/kg, ip administered once daily after 4 days of tumor transplantation for 17 to 18 days relative to control; assay type: organism-based; set-up: dose 1 mg/kg, route intraperitoneal; scale not given: the % may be the effect or the level left; details: in vivo; in short: as §1
# [19] = Antimetastatic activity against Brown Norwegian rat bearing BN472 tumor assessed as reduction of axillary lymph node weight at 1 mg/kg, ip administered once daily after 4 days of tumor transplantation for 17 to 18 days relative to control; assay type: functional; set-up: scale not given: the % may be the effect or the level left; details: route intraperitoneal; in short: as §3
# [20] = tested on: Rattus norvegicus; assay: Toxicity in Brown Norwegian rat bearing BN472 tumor assessed as increase in kidney weight at 0.1 mg/kg, ip administered once daily after 4 days of tumor transplantation for 17 to 18 days relative to control; assay type: organism-based; set-up: dose 0.1 mg/kg, route intraperitoneal; details: in vivo; in short: as §1
# [21] = Chemical stability assessed as half life of hydrolysis at pH 7.4; assay type: physicochemical; details: buffer
# [22] = Antitumor activity aganist Brown Norwegian rat bearing BN472 tumor assessed as reduction of tumor size at 0.1 mg/kg, ip administered once daily after 4 days of tumor transplantation for 17 to 18 days relative to control; assay type: functional; set-up: scale not given: the % may be the effect or the level left; details: route intraperitoneal; in short: as §2
# [23] = tested on: Rattus norvegicus; assay: Toxicity in Brown Norwegian rat bearing BN472 tumor assessed as decrease in adrenal weight at 0.1 mg/kg, ip administered once daily after 4 days of tumor transplantation for 17 to 18 days relative to control; assay type: organism-based; set-up: dose 0.1 mg/kg, route intraperitoneal; scale not given: the % may be the effect or the level left; details: in vivo; in short: as §1
# [24] = Chemical stability assessed as half life of hydrolysis at pH 4; assay type: physicochemical; details: buffer
# [25] = tested on: Rattus norvegicus; assay: Toxicity in Brown Norwegian rat bearing BN472 tumor assessed as increase in uterus weight at 1 mg/kg, ip administered once daily after 4 days of tumor transplantation for 17 to 18 days relative to control; assay type: organism-based; set-up: dose 1 mg/kg, route intraperitoneal; details: in vivo; in short: as §1
# [26] = Stability in human plasma after 3 hrs; assay type: ADME, cell-free; details: read-out: Stability
# In short: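 Compound was added from 10 mM DMSO stock to human plasma at 200 µM final and shaken at 37 °C for up to 24 h. Aliquots were quenched in methanol and centrifuged. The supernatant was diluted with internal standard and analysed by LC/MS/MS in triplicate. Result is given as % parent compound remaining.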
# [27] = target: Plasminogen (Mus musculus, UniProt P20918); assay: Inhibition of mouse plasmin
# [28] = target: Urokinase-type plasminogen activator (Rattus norvegicus, UniProt P29598); assay: Inhibition of rat uPA
# [29] = Distribution coefficient, log D in octanol and phosphate buffer saline at pH 7.4; assay type: physicochemical; details: octanol/phosphate buffered saline
# In short: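 A 10 mM DMSO stock was added to a 1:1 octanol/PBS pH 7.4 mixture. Measured in duplicate.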
# [30] = tested on: Rattus norvegicus; assay: Toxicity in Brown Norwegian rat bearing BN472 tumor assessed as increase in lung weight at 0.1 mg/kg, ip administered once daily after 4 days of tumor transplantation for 17 to 18 days relative to control; assay type: organism-based; set-up: dose 0.1 mg/kg, route intraperitoneal; details: in vivo; in short: as §1
# [31] = tested on: Rattus norvegicus; assay: Toxicity in Brown Norwegian rat bearing BN472 tumor assessed as increase in kidney weight at 1 mg/kg, ip administered once daily after 4 days of tumor transplantation for 17 to 18 days relative to control; assay type: organism-based; set-up: dose 1 mg/kg, route intraperitoneal; details: in vivo; in short: as §1
# [32] = Antimetastatic activity against Brown Norwegian rat bearing BN472 tumor assessed as decrease in number of lung foci at 0.1 mg/kg, ip administered once daily after 4 days of tumor transplantation for 17 to 18 days relative to control; assay type: functional; set-up: scale not given: the % may be the effect or the level left; details: route intraperitoneal; in short: as §3
# [33] = target: Plasminogen (Rattus norvegicus, UniProt Q01177); assay: Inhibition of rat plasmin
# [34] = tested on: Rattus norvegicus; assay: Toxicity in Brown Norwegian rat bearing BN472 tumor assessed as decrease in liver weight at 0.1 mg/kg, ip administered once daily after 4 days of tumor transplantation for 17 to 18 days relative to control; assay type: organism-based; set-up: dose 0.1 mg/kg, route intraperitoneal; scale not given: the % may be the effect or the level left; details: in vivo; in short: as §1
# [35] = target: Urokinase-type plasminogen activator (Homo sapiens, UniProt P00749)
# [36] = tested on: Rattus norvegicus; assay: Toxicity in Brown Norwegian rat bearing BN472 tumor assessed as decrease in spleen weight at 0.1 mg/kg, ip administered once daily after 4 days of tumor transplantation for 17 to 18 days relative to control; assay type: organism-based; set-up: dose 0.1 mg/kg, route intraperitoneal; scale not given: the % may be the effect or the level left; details: in vivo; in short: as §1
# [37] = tested on: Rattus norvegicus; assay: Toxicity in Brown Norwegian rat bearing BN472 tumor assessed as increase in uterus weight at 0.1 mg/kg, ip administered once daily after 4 days of tumor transplantation for 17 to 18 days relative to control; assay type: organism-based; set-up: dose 0.1 mg/kg, route intraperitoneal; details: in vivo; in short: as §1
# [38] = Antimetastatic activity against Brown Norwegian rat bearing BN472 tumor assessed as reduction of interpectoral lymph node weight at 0.1 mg/kg, ip administered once daily after 4 days of tumor transplantation for 17 to 18 days relative to control; assay type: functional; set-up: scale not given: the % may be the effect or the level left; details: route intraperitoneal
# Sequence of Urokinase-type plasminogen activator (Mus musculus, UniProt P06869) (P06869 21-178 limits assumed): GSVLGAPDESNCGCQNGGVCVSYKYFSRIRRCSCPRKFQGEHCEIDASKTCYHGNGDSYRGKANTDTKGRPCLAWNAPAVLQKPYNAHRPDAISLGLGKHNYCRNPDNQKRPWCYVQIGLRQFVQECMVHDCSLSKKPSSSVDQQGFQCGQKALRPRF
# Sequence of Urokinase-type plasminogen activator (Mus musculus, UniProt P06869) (P06869 180-433 limits assumed): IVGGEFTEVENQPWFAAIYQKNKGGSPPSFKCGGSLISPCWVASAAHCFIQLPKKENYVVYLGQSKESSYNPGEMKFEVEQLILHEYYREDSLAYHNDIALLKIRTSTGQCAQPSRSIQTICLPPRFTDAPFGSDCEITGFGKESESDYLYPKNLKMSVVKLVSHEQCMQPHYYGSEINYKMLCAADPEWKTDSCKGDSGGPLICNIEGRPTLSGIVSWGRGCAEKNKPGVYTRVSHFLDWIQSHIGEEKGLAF
# Sequence of Urokinase-type plasminogen activator (Rattus norvegicus, UniProt P29598) (P29598 20-177 limits assumed): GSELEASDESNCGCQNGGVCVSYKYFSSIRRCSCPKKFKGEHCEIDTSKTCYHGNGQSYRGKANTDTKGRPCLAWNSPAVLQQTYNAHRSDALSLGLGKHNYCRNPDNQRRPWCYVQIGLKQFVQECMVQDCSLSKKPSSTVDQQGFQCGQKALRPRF
# Sequence of Urokinase-type plasminogen activator (Rattus norvegicus, UniProt P29598) (P29598 179-432 limits assumed): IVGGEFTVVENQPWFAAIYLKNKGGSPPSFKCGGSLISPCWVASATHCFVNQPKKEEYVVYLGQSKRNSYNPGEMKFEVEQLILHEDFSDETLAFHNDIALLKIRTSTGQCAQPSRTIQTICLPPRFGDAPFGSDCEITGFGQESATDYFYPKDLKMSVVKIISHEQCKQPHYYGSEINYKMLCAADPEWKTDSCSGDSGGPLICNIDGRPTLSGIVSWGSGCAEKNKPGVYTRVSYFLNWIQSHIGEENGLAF
# Sequence of Plasminogen (Mus musculus, UniProt P20918) (P20918 98-581 limits assumed): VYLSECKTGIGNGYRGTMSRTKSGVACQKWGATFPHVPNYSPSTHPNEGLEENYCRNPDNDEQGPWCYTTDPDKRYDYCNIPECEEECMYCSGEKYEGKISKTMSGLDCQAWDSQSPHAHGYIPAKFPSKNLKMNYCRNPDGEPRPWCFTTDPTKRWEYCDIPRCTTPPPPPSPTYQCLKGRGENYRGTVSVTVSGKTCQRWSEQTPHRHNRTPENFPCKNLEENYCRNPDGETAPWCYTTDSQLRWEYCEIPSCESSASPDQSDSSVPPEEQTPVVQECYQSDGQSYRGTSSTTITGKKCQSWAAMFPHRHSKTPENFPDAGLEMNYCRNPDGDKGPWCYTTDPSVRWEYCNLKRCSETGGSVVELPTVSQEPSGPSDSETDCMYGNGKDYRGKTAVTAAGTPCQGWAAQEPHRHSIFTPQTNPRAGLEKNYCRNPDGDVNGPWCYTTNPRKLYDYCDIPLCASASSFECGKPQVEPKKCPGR
# Sequence of Plasminogen (Mus musculus, UniProt P20918) (P20918 582-812 limits assumed): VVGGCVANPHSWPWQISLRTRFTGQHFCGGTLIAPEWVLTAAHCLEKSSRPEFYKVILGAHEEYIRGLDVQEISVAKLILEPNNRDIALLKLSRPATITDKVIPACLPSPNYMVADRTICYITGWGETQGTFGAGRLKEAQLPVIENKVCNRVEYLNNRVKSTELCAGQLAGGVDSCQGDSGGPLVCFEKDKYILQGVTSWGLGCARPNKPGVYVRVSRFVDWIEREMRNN
# Sequence of Plasminogen (Rattus norvegicus, UniProt Q01177) (Q01177 97-581 limits assumed): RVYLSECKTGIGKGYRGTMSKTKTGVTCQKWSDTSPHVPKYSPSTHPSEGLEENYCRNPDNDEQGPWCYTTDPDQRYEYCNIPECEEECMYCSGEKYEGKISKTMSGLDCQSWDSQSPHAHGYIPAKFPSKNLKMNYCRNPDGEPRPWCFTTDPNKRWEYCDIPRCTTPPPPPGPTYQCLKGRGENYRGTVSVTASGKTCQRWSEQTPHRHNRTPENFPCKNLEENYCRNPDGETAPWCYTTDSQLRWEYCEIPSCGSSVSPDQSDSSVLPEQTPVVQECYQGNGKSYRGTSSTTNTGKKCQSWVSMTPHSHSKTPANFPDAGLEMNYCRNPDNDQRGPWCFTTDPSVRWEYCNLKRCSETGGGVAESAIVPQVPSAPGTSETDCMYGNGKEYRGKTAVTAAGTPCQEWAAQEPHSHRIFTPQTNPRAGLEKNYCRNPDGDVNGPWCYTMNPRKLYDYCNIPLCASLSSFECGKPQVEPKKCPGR
# Sequence of Plasminogen (Rattus norvegicus, UniProt Q01177) (Q01177 582-812 limits assumed): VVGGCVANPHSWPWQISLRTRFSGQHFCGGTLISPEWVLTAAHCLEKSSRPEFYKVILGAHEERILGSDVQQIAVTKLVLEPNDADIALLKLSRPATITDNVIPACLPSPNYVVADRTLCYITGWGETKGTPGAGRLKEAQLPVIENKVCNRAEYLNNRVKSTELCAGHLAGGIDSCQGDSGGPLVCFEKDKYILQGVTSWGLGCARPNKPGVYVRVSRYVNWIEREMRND
# Sequence of Plasminogen (Homo sapiens, UniProt P00747) (P00747 97-580 limits assumed): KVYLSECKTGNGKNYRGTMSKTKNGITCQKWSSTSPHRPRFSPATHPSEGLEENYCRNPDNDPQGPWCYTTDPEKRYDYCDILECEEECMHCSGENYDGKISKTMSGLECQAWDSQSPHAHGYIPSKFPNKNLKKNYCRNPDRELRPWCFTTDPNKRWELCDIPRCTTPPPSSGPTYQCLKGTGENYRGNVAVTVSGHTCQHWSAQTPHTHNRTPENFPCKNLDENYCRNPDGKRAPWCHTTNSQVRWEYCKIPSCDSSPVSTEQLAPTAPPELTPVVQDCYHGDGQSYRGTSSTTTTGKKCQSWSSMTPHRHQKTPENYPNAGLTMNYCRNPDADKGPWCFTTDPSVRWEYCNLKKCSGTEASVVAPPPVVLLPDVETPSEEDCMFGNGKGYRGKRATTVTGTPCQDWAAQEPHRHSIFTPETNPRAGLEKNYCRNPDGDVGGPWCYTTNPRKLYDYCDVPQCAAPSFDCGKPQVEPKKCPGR
# Sequence of Plasminogen (Homo sapiens, UniProt P00747) (P00747 581-810 limits assumed): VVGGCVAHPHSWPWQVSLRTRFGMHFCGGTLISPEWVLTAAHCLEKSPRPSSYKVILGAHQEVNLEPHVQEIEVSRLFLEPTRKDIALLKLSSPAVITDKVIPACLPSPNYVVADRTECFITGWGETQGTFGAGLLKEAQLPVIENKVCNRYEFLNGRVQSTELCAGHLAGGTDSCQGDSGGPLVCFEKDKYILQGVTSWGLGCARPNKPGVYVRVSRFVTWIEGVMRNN
compound,measurement,setting,value
COC(=O)NC(Cc1ccc(NC(=N)N)cc1)P(=O)(Oc1ccccc1)Oc1ccccc1 (stereo not drawn),Activity,[1],8%
same,IC50,[2],0.032 µM
same,Activity,[3],3%
same,half-life,[4],> 336 h
same,Activity,[5],11%
same,IC50,[6],17 µM
same,Activity,[7],27%
same,Activity,[8],9%
same,solubility at 2 h,[9],> 200 µM
same,Activity,[10],168.5 g
same,Activity,[11],61%
same,Activity,[12],46%
same,IC50,[13],13 µM
same,IC50,[14],42 µM
same,Activity,[15],169.5 g
same,IC50,[16],> 100 µM
same,half-life,[17],6 h
same,Activity,[18],12%
same,Activity,[19],61%
same,Activity,[20],3%
same,half-life,[21],120 h
same,Activity,[22],17%
same,Activity,[23],3%
same,half-life,[24],> 336 h
same,Activity,[25],36%
same,remaining at 3 h,[26],63%
same,IC50,[27],25 µM
same,IC50,[28],0.0195 µM
same,logD,[29],1.1
same,Activity,[30],3%
same,Activity,[31],8%
same,Activity,[32],29%
same,IC50,[33],15 µM
same,Activity,[34],2%
same,Kapp,[35],62000 M⁻¹ s⁻¹
same,Activity,[36],17%
same,Activity,[37],30%
same,Activity,[38],10%

# Reference: ChEMBL document CHEMBL1138351, “Small, potent, and selective diaryl phosphonate inhibitors for urokinase-type plasminogen activator with in vivo antimetastatic properties” (J Med Chem, 2007)
